High-throughput results from PubChem.
FLuc inh counter – firefly luciferase enzyme inhibitors, primary screen, artefact control for luciferase-based inhibitor screens, biochemical, luminescence, ATPLite; Luciferin 4-monooxygenase (Photinus pyralis), P08659; 10 min; inhibition, % at 10 µM; 200,000 tested, 1.5% active;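 active = inhibition above about 50% when tested at 10 µM, limit read from the data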
Target sequence (P08659 whole entry, looked up): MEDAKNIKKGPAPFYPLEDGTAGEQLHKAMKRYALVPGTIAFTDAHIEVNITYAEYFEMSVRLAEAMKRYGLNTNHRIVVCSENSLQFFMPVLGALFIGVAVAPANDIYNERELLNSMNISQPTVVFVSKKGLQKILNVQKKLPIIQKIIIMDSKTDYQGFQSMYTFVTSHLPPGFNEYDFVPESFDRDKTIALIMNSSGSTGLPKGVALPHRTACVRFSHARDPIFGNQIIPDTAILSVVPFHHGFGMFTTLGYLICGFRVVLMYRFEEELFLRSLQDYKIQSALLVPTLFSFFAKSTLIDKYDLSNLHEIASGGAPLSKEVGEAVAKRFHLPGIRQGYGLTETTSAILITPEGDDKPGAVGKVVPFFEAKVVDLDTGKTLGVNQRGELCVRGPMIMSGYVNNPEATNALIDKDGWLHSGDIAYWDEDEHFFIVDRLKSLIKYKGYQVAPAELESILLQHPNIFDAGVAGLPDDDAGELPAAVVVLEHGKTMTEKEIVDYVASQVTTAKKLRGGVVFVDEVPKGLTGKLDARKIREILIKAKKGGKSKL
NF-kB expr up – activators of NF-kB expression in neurons, primary screen, cell-based, HTS; human neuronal cells, NF-kB reporter expression; hits give high values; fold change at 12.5 µM; 190,000 tested, 1.6% active; in the data active = fold change above about 3.3
APP 5'UTR act – activators of APP 5'UTR luciferase reporter, primary screen, SH-SY5Y cells | SH-SY5Y APP 5'UTR luciferase reporter, luminescence; zero percent = DMSO vehicle wells | activation, % at 2 µM | 190,000 tested, 1% active | AID 1276, 2008;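 active = activation above a set limit, based on mean plus 3 SD of controls, cut at about 140% in these data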
STAT1 act – STAT1 signaling activators, primary screen, cell-based, HTS, luciferase reporter | NIH 3T3 STAT1-luciferase reporter, IFN-gamma, luminescence; 100% = IFN-gamma alone, no compound | activation (% of control), % at 5.5 µM | 200,000 tested, 2.6% active;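 active = activation above the screen-wide mean activation plus 3 SD, cut at about 130% in these data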
FLuc stim CS – FLuc activators, initial screening, artefact control for FLuc-dependent activation tests, biochemical, ATPlite luminescence. ATPlite luciferase biochemical, 10 min; 0 = ATP-free wells, 1 = DMSO control. activation factor at 10 µM. 200,000 tested, under 10 active. AID 1027, 2008;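 active = luciferase activation factor, scaled between plate controls, of at least 2 with compound at 10 µM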
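Assay system – cell-free luciferase reagent · Medium – PBS-based ATP solution · Dosing – test compounds dosed from 2 mM stocks in 100% DMSO · Timing – 10 min, room temperature · Technique – light output (luminescence) · Measure – luminescence gain marking luciferase activators · Controls – No-ATP low control, compound-free enzyme-plus-ATP high control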
Pf gamet viab – late stage P. falciparum gametocyte viability inhibitors, primary screen, ATP luminescence, HTS. P. falciparum stage V gametocytes, 24 h. inhibition, % at 10.9 µM. 150,000 tested, 0.065% active;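 active = inhibition above the mean plus 3 SD of compounds within the control limits, set per campaign, cut at about 38% in these data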
STAT1 act conf – STAT1 signaling activators, confirmation, cell-based, HTS, luciferase reporter | shares compounds with STAT1 act | NIH 3T3 STAT1-luciferase reporter, IFN-gamma potentiation, luminescence; 100% = IFN-gamma EC80 alone, no compound | activation (% of control), % at 5.7 µM | 1,200 tested, 97% active | AID 1262, 2008;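 active = activation above a set limit carried over from the earlier primary STAT1 screen, cut at about 140% in these data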
NFkB act – NF-kB reporter activators, TNF-alpha stimulated, counter-screen for STAT1 activator project, cell-based, HEK293T, luciferase luminescence; shares compounds with STAT1 act; 100% = TNF-alpha with vehicle only; activation (% of control), % at 5.7 µM; 1,200 tested, 43% active; AID 1306, 2008;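 active = activation above the mean of solvent-only control wells plus 3 SD, set per campaign, cut at about 130% in these data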;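 note: TNF-alpha given at a submaximal dose yielding about 80% of full reporter signal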
STAT3 act STAT1c – STAT3 reporter activation by STAT1 hits, confirmation, counter-screen for STAT1 activator project, U3A cells, luciferase, luminescence | AID 1316, 2008 | 1,200 tested, 46% active | IL-6; cells lack STAT1; 100 = IL-6 alone, no compound effect | activation (% of control), % at 5.7 µM | shares compounds with STAT1 act;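 active = activation above the solvent-only control well mean plus 3 SD, set per plate batch, cut at about 110% in these data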;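 note: higher means more STAT3 reporter activation so hits are non-selective activators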
Hits are given with their value; 0 = inactive; - = not tested or not shown. Hits are enriched below; roughly 3.5% of the tested compounds scored in any of these assays.

SMILES	FLuc inh counter	NF-kB expr up	APP 5'UTR act	STAT1 act	FLuc stim CS	Pf gamet viab	STAT1 act conf	NFkB act	STAT3 act STAT1c
COc1ccccc1-c1c(NC(=O)c2ccco2)n(C)c2ccccc2c1=O	-	-	-	-	-	0	-	-	-
Cc1cc(N/N=C/c2ccc(O)cc2O)c2ccccc2n1	-	-	-	-	-	0	-	-	-
CCN(CC)c1ccc2cc(C(=O)Nc3ccccn3)c(=O)oc2c1	0	3.58	0	154.2	0	-	236.2	0	0
CC(=O)Nc1ccc2c(c1)C(=O)c1ccccc1C2=O	0	3.86	185.8	156.1	0	0	202.8	139.2	0
N/C(=N\OC(=O)Cc1cccs1)c1ccc(Cl)cc1	-	-	-	-	-	0	-	-	-
Fc1cccc(NCc2cn3ccccc3n2)c1	0	4.25	0	169.4	0	-	193.6	0	112.6
CCOC(=O)c1ccc(N2Cc3ccccc3C2=NC(=O)c2cccs2)cc1	0	0	0	0	0	0	-	-	-
CCn1c(C)nc2cc(C(=O)N/N=C/c3ccc(OC)cc3)ccc21	0	0	0	0	0	0	-	-	-
NS(=O)(=O)c1cccc(NC(=O)Cn2cnc3ccccc3c2=O)c1	0	0	0	0	0	0	-	-	-
O=C(Nc1ccc2c(c1)CCC2)c1ccccc1Br	0	0	218.9	154.5	0	0	218.2	138.1	112.1
O=C(Nc1ccc(-c2noc(-c3cccs3)n2)cc1)c1cccnc1	0	3.84	0	156.6	0	0	196.9	136.0	0
COc1ccc(/C=N/NC(=O)CSCC(=O)Nc2ccccc2)cc1OC	0	0	0	0	0	0	-	-	-
COc1ccc(S(=O)(=O)N(C)C[C@H]2Oc3c(NC(=O)C4CCCCC4)cccc3C(=O)N([C@H](C)CO)C[C@@H]2C)cc1	-	-	-	-	-	0	-	-	-
O=C(CC1CCCCC1)Nc1nc2ccccc2s1	0	0	0	155.0	0	0	184.1	133.9	119.7
CC(C)Cn1c(-c2cccs2)nc2ccccc21	0	0	0	0	0	0	-	-	-
Cc1ccc(Cn2ccc(NC(=O)c3cc(CC(C)C)on3)n2)cc1	0	0	0	0	0	-	-	-	-
O=C(Nc1nn[nH]n1)c1cccc(Oc2ccccc2)c1	0	0	0	0	0	-	-	-	-
Nc1c(C(=O)NC2CCCC2)c2nc3ccccc3nc2n1/N=C/c1cccnc1	-	-	-	-	-	0	-	-	-
CC(=O)Nc1cccc(-c2csc(Nc3ncccn3)n2)c1	0	0	135.1	252.3	0	-	304.0	0	112.9
N#Cc1c(NC(=O)c2cnn3cccnc23)sc2c1CCCC2	0	0	0	0	0	-	-	-	-
CS(=O)(=O)N(CC(=O)NCCSCc1c(F)cccc1Cl)c1cccc([N+](=O)[O-])c1	0	0	0	0	0	0	-	-	-
CN(C)/C=N/c1sc2c(c1C#N)CCCC2	0	0	0	0	0	0	-	-	-
N/C(=N\c1nc2ccccc2o1)NC(=O)c1ccccc1F	0	0	0	150.8	0	0	161.9	0	119.1
OCc1cn(-c2ccccc2)nc1-c1cc2ccccc2o1	0	9.68	0	167.3	0	0	212.8	138.6	0
O=C(Nc1ccon1)c1ccc(OC2CCCC2)cc1	58.8	4.48	0	154.6	0	0	166.3	0	113.6
SMILES	FLuc inh counter	NF-kB expr up	APP 5'UTR act	STAT1 act	FLuc stim CS	Pf gamet viab	STAT1 act conf	NFkB act	STAT3 act STAT1c
CC(=O)c1ccc(NC(=O)c2noc3c2CCCCC3)cc1	0	4.99	160.6	150.9	0	-	222.6	0	0
O=c1c(-c2nc3ccccc3s2)cccn1Cc1ccccc1	0	3.72	0	161.2	0	0	210.6	0	0
CC(C)(C)NC(=O)NC(=O)COc1ccc(Br)cc1Br	0	5.1	150.8	196.5	0	-	242.9	0	113.6
O=C(NS(=O)(=O)N1CCCC1)C1=C(N2CCCC2)COC1=O	-	-	-	-	-	0	-	-	-
Cc1cccc(OCC(=O)NC(=S)Nc2ccc(S(=O)(=O)NC3CCCCC3)cc2)c1	0	0	0	0	0	0	-	-	-
Cc1csc(NC(=O)C2COc3ccccc3O2)n1 (configuration not stated)	0	0	148.8	160.1	0	0	197.9	0	0
Cc1cccc(NC(=O)CSc2cc(C)c(C#N)c3nc4ccccc4n23)c1	-	-	-	-	-	0	-	-	-
CCOC(=O)c1ccc(Nc2cnc3ccccc3n2)cc1	0	5	135.8	171.0	0	0	194.2	139.2	113.6
Cc1nc(N)sc1-c1csc(Nc2ccccn2)n1	0	0	0	169.1	0	-	183.2	0	129.1
Cc1ccc(C(=O)Nc2ccc(CC(=O)O)cc2)o1	0	0	0	0	0	-	-	-	-
c1ccc(-c2cc3nccc(-c4ccccn4)n3n2)cc1	0	0	0	160.5	0	0	188.2	135.4	117.1
COCCNC(=O)CC(=O)N/N=C/c1cccc(C(=O)OC)c1	0	0	0	0	0	0	-	-	-
O=C(CCc1nnc(CCCc2ccccc2)o1)NC(C1CC1)C1CC1	0	5.82	0	153.6	0	0	205.9	145.0	128.9
O=C(O)CSCC(=O)N1CCN(S(=O)(=O)c2cc(Cl)cc(Cl)c2)CC1	-	-	-	-	-	0	-	-	-
CSc1nc(-c2ccccc2)nc(N2CCOCC2)c1C(C)=O	0	0	0	0	0	0	-	-	-
CN1/C(=C\C(=O)c2cccs2)Sc2ccccc21	81.9	7.52	167.5	169.0	0	0	222.4	0	161.0
Cc1nn(-c2ccccc2)c(N)c1N=Nc1ccccc1	0	6.8	156.3	176.5	0	0	197.9	139.8	141.2
Cc1ccc(NC(=O)/C(C#N)=C/c2cccs2)c(C)c1	0	3.88	0	160.5	0	0	171.3	143.8	0
C/C(=N\NC(N)=S)C1C2C3CC4C5CC(C42)C1C53 (configuration not stated)	0	0	0	0	0	-	-	-	-
COc1ccc(N=c2sc3ccccc3n2C)cc1	0	5.63	0	151.0	0	-	207.6	134.7	111.4
